# Data: ChEMBL document CHEMBL1152601, “Synthesis and biological evaluation of novel phthalazinone derivatives as topically active phosphodiesterase 4 inhibitors” (Bioorg Med Chem, 2009)
# pIC50: −log10 of the molar value.
# Key:
# [1] = biological target: 3',5'-cyclic-AMP phosphodiesterase 4D (Homo sapiens, UniProt Q08499); test: Inhibition of human recombinant PDE4D catalytic domain cloned from human HL60 cells assessed as inhibition of cAMP hydrolysis
# Blood = test: Antiinflammatory activity against Sprague-Dawley rat whole blood assessed as suppression of LPS-induced TNFalpha production by ELISA; assay type: functional, tissue-based
# Summary of the method: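 Blood from 10-week-old male Sprague-Dawley rats, drawn from the abdominal vein under ether anesthesia into 1.6 mg/mL EDTA. Compound diluted from 10 mM DMSO stock, preincubated with blood for 30 min at 37 °C in 5% CO2. LPS (100 µg/mL solution, 10 µL to 90 µL) added, then 5 h incubation. PBS added, centrifuged, supernatant TNF-α measured by ELISA. IC50 derived for 50% inhibition.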
# [2] = Half life in human liver S9 fraction; assay type: ADME, subcellular
# Summary of the method: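 Human liver S9 fraction (1 mg protein/mL) in 100 mM potassium phosphate pH 7.4 with NADPH-generating system, preincubated 5 min at 37 °C. Compound added from methanol to 2 µM final, incubated 0, 2 or 10 min at 37 °C, stopped with acetonitrile. Parent remaining quantified by HPLC, UV 314 nm. Half-life obtained as -0.693/k, k from log-linear regression of percent remaining.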
# Mus musculus = test: Reduction of dermatitis in topically administered BALB/c mouse assessed as reduction of TNCB-induced ear swelling; assay type: functional; set-up: scale not given: the % may be the effect or the level left
# Summary of the method: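 Eight-week-old male BALB/c mice with TNCB-induced dermatitis on the right pinna. 20 mg of 1% compound in vaseline ointment applied topically; diseased controls got plain vaseline during the last week (n = 4). The untreated left pinna served as normal reference. Pinna thickness measured by digital micrometer 6 h after the last application. Percent reduction of swelling (right minus left) calculated relative to the diseased control.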
# [3] = Rattus norvegicus, Sprague-Dawley, Blood
# Chain of 3',5'-cyclic-AMP phosphodiesterase 4D (Q08499 whole entry, the tested form may be a part): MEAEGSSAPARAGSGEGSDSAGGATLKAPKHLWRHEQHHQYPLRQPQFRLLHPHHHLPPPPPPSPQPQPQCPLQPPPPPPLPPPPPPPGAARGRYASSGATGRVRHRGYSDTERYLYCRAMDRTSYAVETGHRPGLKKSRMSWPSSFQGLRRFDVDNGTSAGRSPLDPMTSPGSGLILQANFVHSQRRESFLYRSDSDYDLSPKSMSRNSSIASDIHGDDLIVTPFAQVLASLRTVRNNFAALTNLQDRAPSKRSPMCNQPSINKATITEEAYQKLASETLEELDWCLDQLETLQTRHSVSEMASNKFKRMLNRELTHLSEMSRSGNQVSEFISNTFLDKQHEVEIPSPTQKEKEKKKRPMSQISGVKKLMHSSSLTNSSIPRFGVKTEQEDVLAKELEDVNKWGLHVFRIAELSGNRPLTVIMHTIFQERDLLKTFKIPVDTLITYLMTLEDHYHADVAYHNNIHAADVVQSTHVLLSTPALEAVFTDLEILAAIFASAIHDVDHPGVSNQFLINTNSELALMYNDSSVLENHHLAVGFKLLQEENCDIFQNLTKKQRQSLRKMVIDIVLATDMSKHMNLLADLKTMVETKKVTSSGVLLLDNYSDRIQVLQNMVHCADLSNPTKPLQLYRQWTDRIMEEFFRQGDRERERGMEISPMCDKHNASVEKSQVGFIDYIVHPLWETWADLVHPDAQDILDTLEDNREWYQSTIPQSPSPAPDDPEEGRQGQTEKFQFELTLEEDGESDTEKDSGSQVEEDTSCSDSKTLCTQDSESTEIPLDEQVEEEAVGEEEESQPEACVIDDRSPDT
SMILES,pIC50 [1],pIC50 (Blood; [3]),half-life [2],Activity (Mus musculus),pIC50 (Blood)
COc1ccc(C2=NN(Cc3ccc(CN4CCOCC4)cc3)C(=O)CC2)cc1OC,7.34,6.35,–,–,–
COc1ccc(C2=NN(Cc3ccc(CN4CCOCC4)cc3)C(=O)[C@@H]3CC=CC[C@H]23)cc1OC.Cl,9.52,–,6 min,38.5%,8.38
COc1ccc(C2=NN(Cc3ccc(CN4CCOCC4)cc3)C(=O)[C@@H]3CC=CC[C@H]23)cc1OC,8.06,–,–,–,7.09
COc1ccc(C2=NNC(=O)[C@@H]3CC=CC[C@H]23)cc1OC (racemic),7.07,6.68,–,–,–
COc1ccc(C2=NN(Cc3ccc(CN4CCOCC4)cc3)C(=O)[C@@H]3CC=CC[C@H]23)cc1OC (racemic),9.05,–,–,–,9.05
COc1ccc(C2=NN(Cc3ccccc3CN3CCOCC3)C(=O)[C@@H]3CC=CC[C@H]23)cc1OC (relative stereo),8.89,9.00,–,36.8%,–
COc1ccc(C2=NN(C/C=C/Cn3ccnc3)C(=O)[C@@H]3CC=CC[C@H]23)cc1OC (relative stereo),9.40,9.15,–,–,–
COc1ccc(C2=NN(Cc3ccc(Cn4ccnc4)cc3)C(=O)[C@@H]3CC=CC[C@H]23)cc1OC (relative stereo),9.15,9.30,–,–,–
COc1ccc(C2=NN(Cc3ccc(CN4CCN(C)CC4)cc3)C(=O)[C@@H]3CC=CC[C@H]23)cc1OC (relative stereo),8.70,7.84,–,–,–
COc1ccc(C2=NN(Cc3ccc(CN(C)C)cc3)C(=O)[C@@H]3CC=CC[C@H]23)cc1OC (relative stereo),8.01,7.46,–,–,–
COc1ccc(C2=NN(Cc3ccc(CN4CCC(=O)CC4)cc3)C(=O)[C@@H]3CC=CC[C@H]23)cc1OC (relative stereo),9.05,8.52,–,36.8%,–
COc1ccc(C2=NN(Cc3ccccc3CN3CCOCC3)C(=O)[C@@H]3CCCC[C@H]23)cc1OC (relative stereo),9.00,8.34,–,–,–
COc1ccc(C2=NN(CCOCCn3ccnc3)C(=O)[C@@H]3CC=CC[C@H]23)cc1OC (relative stereo),8.28,8.04,–,–,–
COc1ccc(C2=NN(Cc3cccc(CN4CCOCC4)c3)C(=O)[C@@H]3CC=CC[C@H]23)cc1OC (relative stereo),8.85,8.52,–,–,–
COc1ccc(C2=NN(Cc3ccc(CN4CCC5(CC4)OCCO5)cc3)C(=O)[C@@H]3CC=CC[C@H]23)cc1OC (relative stereo),8.89,9.05,–,–,–
COc1ccc(C2=NN(Cc3ccc(CN4CCOCC4)cc3)C(=O)[C@@H]3C[C@H]23)cc1OC (relative stereo),7.79,6.93,–,–,–
COc1ccc(C2=NN(Cc3ccc(CN4CCCCC4)cc3)C(=O)[C@@H]3CC=CC[C@H]23)cc1OC (relative stereo),8.09,7.24,–,–,–
COc1ccc(C2=NN(Cc3ccc(CN4CCOCC4)cc3)C(=O)[C@@H]3CC[C@H]23)cc1OC (relative stereo),8.37,7.35,–,–,–
COc1ccc(C2=NN(CC(=O)NCCCn3ccnc3)C(=O)[C@@H]3CC=CC[C@H]23)cc1OC (relative stereo),7.84,6.95,–,–,–
